The source made the active and inactive calls. The calls are words filed in the database; no cut-off is given here.
How the values were obtained:
[1] = target: Glycogen synthase kinase-3 beta (Homo sapiens, UniProt P49841); assay: Inhibition of GSK3beta
Procedure, shortened: (§1)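 Ki values were calculated from measured IC50 values of kinase inhibition.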

[2] = target: Cyclin-dependent kinase 5/CDK5 activator 1 (Homo sapiens, UniProt Q00535); assay: Inhibition of CDK5/p25; type: protein-complex assay; procedure, shortened: as §1
[3] = target: Cyclin-dependent kinase 1/cyclin B1 (Homo sapiens, UniProt P06493); assay: Inhibition of CDK1/Cyclin B; type: protein-complex assay; procedure, shortened: as §1
[4] = target: Cyclin-dependent kinase 2/cyclin E (Homo sapiens, UniProt P24941); assay: Inhibition of CDK2/Cyclin E; type: protein-complex assay; procedure, shortened: as §1
[5] = Inhibition of CDK4/Cyclin D; procedure, shortened: as §1
[6] = target: T1, Protein kinase C epsilon type (Homo sapiens, UniProt Q02156); assay: Inhibition of PKCepsilon
T1 sequence (Q02156 whole entry): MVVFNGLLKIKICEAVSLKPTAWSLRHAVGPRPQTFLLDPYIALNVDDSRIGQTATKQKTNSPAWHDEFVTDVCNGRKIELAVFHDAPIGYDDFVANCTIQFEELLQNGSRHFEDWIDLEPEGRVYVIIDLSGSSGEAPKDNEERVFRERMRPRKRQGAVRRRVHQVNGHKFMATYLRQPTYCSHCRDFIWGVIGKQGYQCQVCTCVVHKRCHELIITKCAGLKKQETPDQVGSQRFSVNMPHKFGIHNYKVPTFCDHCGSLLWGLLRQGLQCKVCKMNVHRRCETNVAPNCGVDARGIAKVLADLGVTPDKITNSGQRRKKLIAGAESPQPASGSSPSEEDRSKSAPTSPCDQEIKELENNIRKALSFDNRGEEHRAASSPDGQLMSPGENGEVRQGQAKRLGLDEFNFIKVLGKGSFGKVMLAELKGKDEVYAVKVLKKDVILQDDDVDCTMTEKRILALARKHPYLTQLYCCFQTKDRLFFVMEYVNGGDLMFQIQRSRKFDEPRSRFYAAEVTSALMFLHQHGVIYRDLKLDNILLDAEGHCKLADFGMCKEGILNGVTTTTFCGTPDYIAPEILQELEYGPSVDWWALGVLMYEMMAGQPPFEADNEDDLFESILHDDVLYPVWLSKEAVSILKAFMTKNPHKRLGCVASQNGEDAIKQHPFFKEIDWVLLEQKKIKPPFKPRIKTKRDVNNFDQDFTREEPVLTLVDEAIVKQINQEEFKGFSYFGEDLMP

[7] = target: Glycogen synthase kinase-3 beta (Mus musculus) (UniProt Q9WV60); assay: Inhibition of GSK3beta-mediated Tau S202/T205 phosphorylation in mouse N2A cells at 2.6 to 24 uM after 16 hrs by immunoblot analysis; type: cell-based
Procedure, shortened: (§2)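 Mouse N2A cells stably transfected with a 3-repeat tau construct were grown 24 h in DMEM/HAMs F-12 (pH 7.4), 5% FBS, 2 mM L-glutamine and gentamicin (37 °C, 5% CO2). They were then exposed 16 h to inhibitor diluted from a 25 mM DMSO stock (final DMSO ≤0.4%, also in controls). Lysate proteins were run on 8% SDS–PAGE, blotted to PVDF, and probed for phospho-Ser202/Thr205 tau.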

Angiopoietin-1 receptor = Angiopoietin-1 receptor (Homo sapiens, UniProt Q02763); assay: Inhibition of TIE2
N2a [8] = assay: Cytotoxicity against mouse N2A cells up to 90 uM by MTT assay; type: cell-based
Procedure, shortened: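 N2A cells were treated at up to 90 µM. MTT was added in triplicate to a final 1 mg/mL for 2 h. Medium was removed, formazan taken up in DMSO plus glycine buffer (0.1 M glycine, pH 10.5, 0.1 M NaCl), and absorbance read at 550 nm. Cells lysed with 1% Triton X-100 set 100% death; untreated cells served as reference.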

N2a [9] = assay: Cytotoxicity against mouse N2A cells up to 90 uM by LDH assay; type: cell-based
Procedure, shortened: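 Membrane integrity in N2A cells was read as extracellular lactate dehydrogenase activity, at compound concentrations up to 90 µM. Absorbance was read at 492 nm 20 min after adding the reagent mixture and compared with compound-free cells.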

Wee1-like protein kinase = Wee1-like protein kinase (Homo sapiens, UniProt P30291); assay: Inhibition of WEE1
[10] = target: Vascular endothelial growth factor receptor 2 (Homo sapiens, UniProt P35968); assay: Inhibition of VEGFR2
[11] = target: Cdk5-Cdk5r1 complex (Mus musculus) (UniProt P49615+P61809); assay: Inhibition of CDK5/p25-mediated Tau S202/T205 phosphorylation in mouse N2A cells at 2.6 to 24 uM after 16 hrs by immunoblot analysis; type: cell-based; procedure, shortened: as §2
[12] = target: Protein kinase C alpha type (Homo sapiens, UniProt P17252); assay: Inhibition of PKCalpha
[13] = target: T2, Protein kinase C iota type (Homo sapiens, UniProt P41743); assay: Inhibition of PKCiota
T2 sequence (P41743 whole entry): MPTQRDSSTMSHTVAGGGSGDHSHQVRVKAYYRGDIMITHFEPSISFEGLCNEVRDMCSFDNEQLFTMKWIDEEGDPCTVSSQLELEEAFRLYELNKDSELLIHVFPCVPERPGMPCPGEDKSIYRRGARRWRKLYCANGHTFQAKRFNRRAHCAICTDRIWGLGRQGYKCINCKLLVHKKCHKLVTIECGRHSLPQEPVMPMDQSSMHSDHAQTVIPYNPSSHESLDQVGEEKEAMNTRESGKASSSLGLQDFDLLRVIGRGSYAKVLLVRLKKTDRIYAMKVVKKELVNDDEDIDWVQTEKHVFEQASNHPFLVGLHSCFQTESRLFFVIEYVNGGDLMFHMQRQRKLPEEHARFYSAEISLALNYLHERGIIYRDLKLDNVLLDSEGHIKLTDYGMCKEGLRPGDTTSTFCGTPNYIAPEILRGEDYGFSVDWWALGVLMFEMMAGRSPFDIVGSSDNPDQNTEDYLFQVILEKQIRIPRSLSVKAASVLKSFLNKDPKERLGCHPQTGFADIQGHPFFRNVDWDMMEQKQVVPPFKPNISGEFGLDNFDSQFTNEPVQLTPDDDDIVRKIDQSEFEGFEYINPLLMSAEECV

[14] = target: Casein kinase I isoform alpha (Homo sapiens, UniProt P48729); assay: Inhibition of Ck1alpha1
CDK6/cyclin D1 = CDK6/cyclin D1 (Homo sapiens, UniProt Q00534); assay: Inhibition of CDK6/Cyclin D1; type: protein-complex assay
[15] = target: Receptor tyrosine-protein kinase erbB-2 (Homo sapiens, UniProt P04626); assay: Inhibition of ERBB2
[16] = target: Protein kinase C gamma type (Homo sapiens, UniProt P05129); assay: Inhibition of PKCgamma

Sequence of Glycogen synthase kinase-3 beta (P49841 whole entry): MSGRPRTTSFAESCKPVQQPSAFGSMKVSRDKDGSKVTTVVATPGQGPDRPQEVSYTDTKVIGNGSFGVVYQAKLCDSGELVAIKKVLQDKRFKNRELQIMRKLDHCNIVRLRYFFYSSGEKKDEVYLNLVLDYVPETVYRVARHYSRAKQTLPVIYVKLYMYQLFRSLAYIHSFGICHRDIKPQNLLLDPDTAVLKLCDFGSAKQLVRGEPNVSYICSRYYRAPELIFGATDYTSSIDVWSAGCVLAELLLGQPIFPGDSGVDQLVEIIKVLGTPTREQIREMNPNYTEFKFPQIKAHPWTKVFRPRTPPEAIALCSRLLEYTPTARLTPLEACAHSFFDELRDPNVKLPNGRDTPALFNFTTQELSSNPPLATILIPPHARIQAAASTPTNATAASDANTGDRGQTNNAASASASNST
Sequence of Cyclin-dependent kinase 5/CDK5 activator 1 (Q00535 whole entry): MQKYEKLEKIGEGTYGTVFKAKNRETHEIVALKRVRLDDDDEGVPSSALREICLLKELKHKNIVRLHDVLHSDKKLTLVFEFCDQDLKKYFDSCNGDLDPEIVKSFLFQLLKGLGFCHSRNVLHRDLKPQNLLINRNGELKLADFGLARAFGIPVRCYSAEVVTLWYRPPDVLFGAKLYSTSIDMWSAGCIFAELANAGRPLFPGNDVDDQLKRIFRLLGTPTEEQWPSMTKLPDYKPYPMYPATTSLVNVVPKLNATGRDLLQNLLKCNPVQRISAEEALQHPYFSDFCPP
Sequence of Cyclin-dependent kinase 5/CDK5 activator 1 (Q15078 whole entry, further chain): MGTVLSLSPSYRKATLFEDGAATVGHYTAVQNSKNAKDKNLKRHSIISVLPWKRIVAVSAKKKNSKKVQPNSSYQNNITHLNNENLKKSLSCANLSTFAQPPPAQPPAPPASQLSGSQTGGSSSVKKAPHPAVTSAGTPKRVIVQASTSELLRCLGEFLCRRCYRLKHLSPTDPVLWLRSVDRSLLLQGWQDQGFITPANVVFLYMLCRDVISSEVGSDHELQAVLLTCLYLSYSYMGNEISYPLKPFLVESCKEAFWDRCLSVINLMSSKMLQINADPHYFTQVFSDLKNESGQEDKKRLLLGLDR
Sequence of Cyclin-dependent kinase 1/cyclin B1 (P06493 whole entry): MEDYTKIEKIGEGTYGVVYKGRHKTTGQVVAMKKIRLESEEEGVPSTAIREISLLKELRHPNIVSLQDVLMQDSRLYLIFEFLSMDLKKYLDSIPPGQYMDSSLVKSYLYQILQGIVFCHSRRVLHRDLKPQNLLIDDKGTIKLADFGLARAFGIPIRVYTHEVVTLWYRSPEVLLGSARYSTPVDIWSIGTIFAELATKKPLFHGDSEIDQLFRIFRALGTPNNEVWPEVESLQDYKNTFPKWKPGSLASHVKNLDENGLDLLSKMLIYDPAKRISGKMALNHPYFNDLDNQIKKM
Sequence of Cyclin-dependent kinase 1/cyclin B1 (P14635 whole entry, further chain): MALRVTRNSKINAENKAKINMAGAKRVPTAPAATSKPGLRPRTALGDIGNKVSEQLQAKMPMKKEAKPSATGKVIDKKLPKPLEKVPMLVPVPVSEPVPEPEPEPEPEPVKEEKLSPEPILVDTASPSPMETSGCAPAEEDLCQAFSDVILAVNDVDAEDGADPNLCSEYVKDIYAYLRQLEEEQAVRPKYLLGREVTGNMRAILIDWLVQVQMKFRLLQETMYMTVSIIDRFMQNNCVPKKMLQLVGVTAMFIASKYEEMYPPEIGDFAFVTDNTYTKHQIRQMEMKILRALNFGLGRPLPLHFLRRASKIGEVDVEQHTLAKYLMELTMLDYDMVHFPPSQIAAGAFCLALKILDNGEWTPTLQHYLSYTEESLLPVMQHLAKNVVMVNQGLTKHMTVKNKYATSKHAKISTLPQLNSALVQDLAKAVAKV
Sequence of Receptor tyrosine-protein kinase erbB-2 (P04626 whole entry): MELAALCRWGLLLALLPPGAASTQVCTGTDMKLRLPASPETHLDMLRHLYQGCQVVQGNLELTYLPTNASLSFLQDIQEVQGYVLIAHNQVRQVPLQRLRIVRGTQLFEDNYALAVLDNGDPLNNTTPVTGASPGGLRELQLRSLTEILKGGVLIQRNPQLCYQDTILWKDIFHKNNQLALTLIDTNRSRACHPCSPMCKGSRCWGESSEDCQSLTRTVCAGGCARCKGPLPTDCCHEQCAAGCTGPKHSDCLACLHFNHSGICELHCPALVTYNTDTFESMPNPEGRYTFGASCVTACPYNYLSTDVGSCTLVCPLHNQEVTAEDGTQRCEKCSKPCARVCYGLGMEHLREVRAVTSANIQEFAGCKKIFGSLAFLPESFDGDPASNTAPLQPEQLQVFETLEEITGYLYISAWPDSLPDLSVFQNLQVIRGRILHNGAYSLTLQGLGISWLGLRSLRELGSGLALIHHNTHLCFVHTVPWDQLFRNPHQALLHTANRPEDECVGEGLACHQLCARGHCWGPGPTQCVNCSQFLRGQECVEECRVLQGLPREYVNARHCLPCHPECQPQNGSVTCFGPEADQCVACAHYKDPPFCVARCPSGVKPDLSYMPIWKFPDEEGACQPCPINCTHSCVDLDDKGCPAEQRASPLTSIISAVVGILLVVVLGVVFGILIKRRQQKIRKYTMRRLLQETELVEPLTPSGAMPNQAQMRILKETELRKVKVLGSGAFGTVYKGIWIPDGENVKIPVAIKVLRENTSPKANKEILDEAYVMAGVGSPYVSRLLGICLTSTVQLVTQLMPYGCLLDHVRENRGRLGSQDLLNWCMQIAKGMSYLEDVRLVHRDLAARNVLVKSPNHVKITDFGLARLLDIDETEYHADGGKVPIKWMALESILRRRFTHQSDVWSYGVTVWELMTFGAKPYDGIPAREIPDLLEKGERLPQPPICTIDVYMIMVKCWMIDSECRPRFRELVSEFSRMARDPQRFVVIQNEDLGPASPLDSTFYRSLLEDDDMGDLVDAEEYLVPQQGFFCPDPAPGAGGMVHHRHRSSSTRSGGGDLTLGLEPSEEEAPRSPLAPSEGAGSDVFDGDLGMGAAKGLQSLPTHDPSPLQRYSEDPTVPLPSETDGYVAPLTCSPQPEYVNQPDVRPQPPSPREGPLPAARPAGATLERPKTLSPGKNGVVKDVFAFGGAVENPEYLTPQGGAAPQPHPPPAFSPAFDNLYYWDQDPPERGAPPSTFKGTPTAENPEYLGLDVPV
Sequence of Glycogen synthase kinase-3 beta (Mus musculus) (Q9WV60 whole entry, looked up): as the sequence (P49841 whole entry) above, with T390P, T392A, A400T, T402A counted along it
Sequence of Angiopoietin-1 receptor (Q02763 whole entry): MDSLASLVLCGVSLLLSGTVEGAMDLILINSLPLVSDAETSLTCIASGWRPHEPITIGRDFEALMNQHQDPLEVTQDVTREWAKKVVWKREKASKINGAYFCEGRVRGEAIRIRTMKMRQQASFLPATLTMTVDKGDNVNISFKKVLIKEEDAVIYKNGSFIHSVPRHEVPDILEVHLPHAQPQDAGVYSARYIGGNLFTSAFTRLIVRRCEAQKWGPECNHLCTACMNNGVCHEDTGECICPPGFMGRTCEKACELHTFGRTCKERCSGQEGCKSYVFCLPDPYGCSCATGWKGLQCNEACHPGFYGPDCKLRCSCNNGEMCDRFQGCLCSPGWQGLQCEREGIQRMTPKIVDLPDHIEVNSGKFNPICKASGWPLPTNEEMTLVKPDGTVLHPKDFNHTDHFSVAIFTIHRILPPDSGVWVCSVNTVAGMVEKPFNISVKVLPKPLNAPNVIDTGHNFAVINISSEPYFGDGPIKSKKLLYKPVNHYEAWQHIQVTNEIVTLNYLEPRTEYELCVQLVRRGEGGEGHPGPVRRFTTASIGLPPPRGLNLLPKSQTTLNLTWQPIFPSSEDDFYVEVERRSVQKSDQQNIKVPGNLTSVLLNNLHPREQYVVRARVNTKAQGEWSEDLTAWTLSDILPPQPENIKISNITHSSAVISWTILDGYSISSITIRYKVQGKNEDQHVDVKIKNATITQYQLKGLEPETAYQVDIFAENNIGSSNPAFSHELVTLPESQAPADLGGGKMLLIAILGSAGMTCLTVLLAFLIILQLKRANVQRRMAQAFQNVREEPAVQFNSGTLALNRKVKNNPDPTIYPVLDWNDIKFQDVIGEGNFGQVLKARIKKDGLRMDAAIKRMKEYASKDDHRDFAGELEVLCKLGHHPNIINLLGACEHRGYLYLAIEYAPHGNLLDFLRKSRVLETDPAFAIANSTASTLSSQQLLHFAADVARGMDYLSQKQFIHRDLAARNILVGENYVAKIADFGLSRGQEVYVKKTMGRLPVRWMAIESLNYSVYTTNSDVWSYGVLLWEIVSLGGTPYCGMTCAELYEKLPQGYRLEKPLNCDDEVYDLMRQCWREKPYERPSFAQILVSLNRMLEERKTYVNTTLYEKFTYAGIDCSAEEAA

Structure (SMILES)	Ki [1] [µM]	Ki [2] [µM]	Ki [3] [µM]	Ki [4] [µM]	Ki [5] [µM]	also measured
Cc1cc2oc3ncc(OCc4ccccc4)c(-c4ccccc4)c3c2cc1O	5.8	25.3	1.3			
COc1ccc2oc3ncc(O)c(-c4ccccc4)c3c2c1	> 1000	> 1000	> 1000	> 1000	144	
Oc1ccc2oc3ncc(O)c(-c4ccccc4)c3c2c1	0.02	0.11	0.01	0.6	18.5	Ki [6]: > 1000 µM; inhibition [7]: Active; Ki (Angiopoietin-1 receptor): > 1000 µM; Activity (N2a [8]): Non-toxic; Activity (N2a [9]): Non-toxic; Ki (Wee1-like protein kinase): > 1000 µM; Ki [10]: > 1000 µM; inhibition [11]: Active; Ki [12]: > 1000 µM; Ki [13]: > 1000 µM; Ki [14]: > 1000 µM; Ki (CDK6/cyclin D1): 773 µM; Ki [15]: > 1000 µM; Ki [16]: > 1000 µM
COc1ccc2oc3ncc(OCc4ccccc4)c(-c4ccccc4)c3c2c1	0.02	26.1	> 1000	> 1000	> 1000	
Oc1cc2c(oc3ncc(OCc4ccccc4)c(-c4ccccc4)c32)c2ccccc12	1.6	2.1	0.09			
Oc1cnc2oc3c4ccccc4c(O)cc3c2c1-c1ccccc1	0.01	0.07	0.7			
COc1cnc2oc3ccc(O)cc3c2c1-c1ccccc1	14.8	> 1000	5.3	24	93.6	
Oc1ccc2oc3ncc(OCc4ccccc4)c(-c4ccccc4)c3c2c1	5.8	> 1000	2.3	6.4	36.6	
COc1ccc2oc3ncc(OC)c(-c4ccccc4)c3c2c1	> 1000	> 1000	> 1000	> 1000	> 1000	

From ChEMBL document CHEMBL2163247, “Multitargeted drug development: Discovery and profiling of dihydroxy substituted 1-aza-9-oxafluorenes as lead compounds targeting Alzheimer disease relevant kinases” (Bioorg Med Chem Lett, 2012)
